# Reference: ChEMBL document CHEMBL1799990, “Triazole and dihydroimidazole alkaloids from the marine sediment-derived fungus Penicillium paneum SD-44” (J Nat Prod, 2011)
# The source made the active and inactive calls. The calls are words filed in the database; no cut-off is given here.
# Key:
# Bel-7402 = assay: Cytotoxicity against human Bel7402 cells; type: functional, cell-based
# [1] = system: Fusarium oxysporum f. sp. vasinfectum; assay: Antifungal activity against Fusarium oxysporum f. sp. vasinfectum by disk diffusion method; type: functional, organism-based
# How it was run: (§1)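 Disk diffusion assay against the five plant-pathogenic fungi, run alongside amphotericin B as the positive control.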
# Aspergillus niger = assay: Antifungal activity against Aspergillus niger by disk diffusion method; type: functional, organism-based; how it was run: as §1
# [2] = system: Botryosphaeria berengeriana; assay: Antifungal activity against Physalospora pyricola by disk diffusion method; type: functional, organism-based; how it was run: as §1
# A549 = assay: Cytotoxicity against human A549 cells; type: functional, cell-based
# [3] = Antifungal activity against Coniella diplodiella by disk diffusion method; type: functional; how it was run: as §1
# Alternaria brassicae = assay: Antifungal activity against Alternaria brassicae by disk diffusion method; type: functional; how it was run: as §1
# Staphylococcus aureus = assay: Antibacterial activity against Staphylococcus aureus by disk diffusion method; type: functional, organism-based
# How it was run: (§2)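 Disk diffusion assay against the two bacteria, run alongside chloramphenicol as the positive control.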
# Escherichia coli = assay: Antibacterial activity against Escherichia coli by disk diffusion method; type: functional, organism-based; how it was run: as §2
# SMMC-7721 = assay: Cytotoxicity against human SMMC7721 cells; type: functional, cell-based
Structure (SMILES),IC50 (Bel-7402),Activity [1],Activity (Aspergillus niger),Activity [2],IC50 (A549),Activity [3],Activity (Alternaria brassicae),Activity (Staphylococcus aureus),Activity (Escherichia coli),IC50 (SMMC-7721)
O=c1[nH]c(Cc2ccc(O)cc2)nc2ccccc12,19.8 µM,inactive,inactive,inactive,17.5 µM,inactive,inactive,inactive,inactive,
O=C(O)c1ccccc1-n1ncnc1Cc1ccc(O)cc1 [PENIPANOID A],,inactive,inactive,inactive,,inactive,inactive,inactive,inactive,54.2 µM
O=c1[nH]cc(F)c(=O)[nH]1 [FLUOROURACIL],21.8 µM,,,,13.7 µM,,,,,13 µM
O=C(c1ccc(O)cc1)c1nc2ccccc2c(=O)[nH]1,,inactive,inactive,inactive,,inactive,inactive,inactive,inactive,
O=C1N[C@H]2[C@H](c3ccc(O)cc3)N=CN2c2ccccc21,,inactive,inactive,inactive,,inactive,inactive,inactive,inactive,
